Assay results published in ChEMBL document CHEMBL3734760 (Bioorg Med Chem Lett, 2015).

Key:
Prolyl endopeptidase FAP = target: T1, Prolyl endopeptidase FAP (Bos taurus, UniProt A5D7B7); assay: Inhibition of bovine serum FAP
T1 sequence (A5D7B7 whole entry): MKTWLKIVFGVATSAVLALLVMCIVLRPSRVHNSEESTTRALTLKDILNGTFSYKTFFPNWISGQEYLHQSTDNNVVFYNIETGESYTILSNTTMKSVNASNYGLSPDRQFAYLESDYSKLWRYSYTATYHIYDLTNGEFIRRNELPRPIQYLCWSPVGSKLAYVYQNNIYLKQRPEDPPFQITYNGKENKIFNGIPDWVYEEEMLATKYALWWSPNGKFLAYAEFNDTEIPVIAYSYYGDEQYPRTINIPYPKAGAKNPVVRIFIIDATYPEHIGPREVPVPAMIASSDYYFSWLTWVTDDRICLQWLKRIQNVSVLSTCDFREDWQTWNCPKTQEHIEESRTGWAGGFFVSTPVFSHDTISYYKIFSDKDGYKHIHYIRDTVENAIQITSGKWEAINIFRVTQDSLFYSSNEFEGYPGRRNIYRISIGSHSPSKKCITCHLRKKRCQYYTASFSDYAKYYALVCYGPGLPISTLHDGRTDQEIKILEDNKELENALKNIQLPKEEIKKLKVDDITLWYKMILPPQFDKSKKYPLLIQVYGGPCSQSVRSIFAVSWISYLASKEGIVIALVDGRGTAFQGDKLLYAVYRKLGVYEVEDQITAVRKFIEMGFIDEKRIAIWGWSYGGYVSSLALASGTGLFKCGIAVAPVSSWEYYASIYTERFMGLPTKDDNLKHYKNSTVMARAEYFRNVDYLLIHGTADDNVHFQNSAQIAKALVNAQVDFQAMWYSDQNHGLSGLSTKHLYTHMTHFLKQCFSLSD

[1] = target: Voltage-dependent L-type calcium channel subunit alpha-1C (Homo sapiens, UniProt Q13936); assay: […]
Sequence of Voltage-dependent L-type calcium channel subunit alpha-1C (Q13936 whole entry): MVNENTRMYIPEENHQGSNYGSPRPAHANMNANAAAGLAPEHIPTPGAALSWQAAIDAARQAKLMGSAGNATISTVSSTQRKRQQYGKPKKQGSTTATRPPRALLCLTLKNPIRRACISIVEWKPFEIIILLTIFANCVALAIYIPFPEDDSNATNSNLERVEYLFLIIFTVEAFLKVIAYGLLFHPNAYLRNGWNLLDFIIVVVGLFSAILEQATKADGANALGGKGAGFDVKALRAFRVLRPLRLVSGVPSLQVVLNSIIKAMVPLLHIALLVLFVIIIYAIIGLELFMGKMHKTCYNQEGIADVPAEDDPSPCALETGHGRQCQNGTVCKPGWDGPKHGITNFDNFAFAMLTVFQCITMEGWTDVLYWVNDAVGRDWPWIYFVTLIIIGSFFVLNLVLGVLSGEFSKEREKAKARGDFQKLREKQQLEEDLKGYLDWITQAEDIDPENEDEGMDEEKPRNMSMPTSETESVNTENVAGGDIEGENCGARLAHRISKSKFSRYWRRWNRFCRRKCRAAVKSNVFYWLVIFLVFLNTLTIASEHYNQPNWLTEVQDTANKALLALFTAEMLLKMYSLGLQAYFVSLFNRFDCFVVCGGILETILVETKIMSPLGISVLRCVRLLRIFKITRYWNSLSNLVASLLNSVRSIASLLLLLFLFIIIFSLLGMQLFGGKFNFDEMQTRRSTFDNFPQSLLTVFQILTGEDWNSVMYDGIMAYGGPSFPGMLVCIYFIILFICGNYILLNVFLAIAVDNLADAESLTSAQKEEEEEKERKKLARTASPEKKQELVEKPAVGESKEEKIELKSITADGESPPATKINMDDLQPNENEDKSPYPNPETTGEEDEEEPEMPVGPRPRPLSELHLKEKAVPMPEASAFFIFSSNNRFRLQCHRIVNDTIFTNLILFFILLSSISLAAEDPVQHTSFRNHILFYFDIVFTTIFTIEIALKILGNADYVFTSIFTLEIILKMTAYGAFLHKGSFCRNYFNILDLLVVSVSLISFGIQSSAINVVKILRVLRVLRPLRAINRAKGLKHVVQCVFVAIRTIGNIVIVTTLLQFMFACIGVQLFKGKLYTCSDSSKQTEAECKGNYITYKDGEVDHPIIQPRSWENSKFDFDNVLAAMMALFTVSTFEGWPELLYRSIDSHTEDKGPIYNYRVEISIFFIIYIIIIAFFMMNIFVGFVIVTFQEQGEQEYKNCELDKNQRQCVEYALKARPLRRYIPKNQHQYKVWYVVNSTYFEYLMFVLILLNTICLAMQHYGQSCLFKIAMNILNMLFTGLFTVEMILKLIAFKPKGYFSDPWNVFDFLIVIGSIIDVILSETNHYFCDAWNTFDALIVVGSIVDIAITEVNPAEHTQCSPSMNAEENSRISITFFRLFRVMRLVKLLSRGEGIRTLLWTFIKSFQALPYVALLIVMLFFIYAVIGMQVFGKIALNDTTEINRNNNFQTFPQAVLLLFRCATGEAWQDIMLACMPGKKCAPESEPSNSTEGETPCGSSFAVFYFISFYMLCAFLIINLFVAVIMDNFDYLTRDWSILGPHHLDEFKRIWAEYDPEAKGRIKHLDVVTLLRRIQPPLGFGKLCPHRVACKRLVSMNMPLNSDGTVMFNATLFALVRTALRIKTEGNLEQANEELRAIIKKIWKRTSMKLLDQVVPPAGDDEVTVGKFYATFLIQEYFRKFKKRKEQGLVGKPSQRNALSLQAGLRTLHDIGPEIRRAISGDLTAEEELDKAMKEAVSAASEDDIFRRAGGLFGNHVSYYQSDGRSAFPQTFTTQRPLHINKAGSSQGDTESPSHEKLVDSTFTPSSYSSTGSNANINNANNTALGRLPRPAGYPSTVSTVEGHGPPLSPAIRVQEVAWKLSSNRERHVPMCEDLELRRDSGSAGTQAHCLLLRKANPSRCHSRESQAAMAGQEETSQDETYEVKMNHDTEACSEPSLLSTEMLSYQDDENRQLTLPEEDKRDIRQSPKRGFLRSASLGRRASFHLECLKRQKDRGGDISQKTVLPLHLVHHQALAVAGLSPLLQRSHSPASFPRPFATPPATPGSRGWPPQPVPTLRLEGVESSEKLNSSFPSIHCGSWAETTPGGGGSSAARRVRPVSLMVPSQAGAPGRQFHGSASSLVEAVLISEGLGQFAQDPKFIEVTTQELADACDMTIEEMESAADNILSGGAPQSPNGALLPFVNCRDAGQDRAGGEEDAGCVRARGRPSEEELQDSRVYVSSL

[2] = target: Voltage-gated inwardly rectifying potassium channel KCNH2 (Homo sapiens, UniProt Q12809); assay: Inhibition of human ERG assessed as reduction in IKr current
Sequence of Voltage-gated inwardly rectifying potassium channel KCNH2 (Q12809 whole entry): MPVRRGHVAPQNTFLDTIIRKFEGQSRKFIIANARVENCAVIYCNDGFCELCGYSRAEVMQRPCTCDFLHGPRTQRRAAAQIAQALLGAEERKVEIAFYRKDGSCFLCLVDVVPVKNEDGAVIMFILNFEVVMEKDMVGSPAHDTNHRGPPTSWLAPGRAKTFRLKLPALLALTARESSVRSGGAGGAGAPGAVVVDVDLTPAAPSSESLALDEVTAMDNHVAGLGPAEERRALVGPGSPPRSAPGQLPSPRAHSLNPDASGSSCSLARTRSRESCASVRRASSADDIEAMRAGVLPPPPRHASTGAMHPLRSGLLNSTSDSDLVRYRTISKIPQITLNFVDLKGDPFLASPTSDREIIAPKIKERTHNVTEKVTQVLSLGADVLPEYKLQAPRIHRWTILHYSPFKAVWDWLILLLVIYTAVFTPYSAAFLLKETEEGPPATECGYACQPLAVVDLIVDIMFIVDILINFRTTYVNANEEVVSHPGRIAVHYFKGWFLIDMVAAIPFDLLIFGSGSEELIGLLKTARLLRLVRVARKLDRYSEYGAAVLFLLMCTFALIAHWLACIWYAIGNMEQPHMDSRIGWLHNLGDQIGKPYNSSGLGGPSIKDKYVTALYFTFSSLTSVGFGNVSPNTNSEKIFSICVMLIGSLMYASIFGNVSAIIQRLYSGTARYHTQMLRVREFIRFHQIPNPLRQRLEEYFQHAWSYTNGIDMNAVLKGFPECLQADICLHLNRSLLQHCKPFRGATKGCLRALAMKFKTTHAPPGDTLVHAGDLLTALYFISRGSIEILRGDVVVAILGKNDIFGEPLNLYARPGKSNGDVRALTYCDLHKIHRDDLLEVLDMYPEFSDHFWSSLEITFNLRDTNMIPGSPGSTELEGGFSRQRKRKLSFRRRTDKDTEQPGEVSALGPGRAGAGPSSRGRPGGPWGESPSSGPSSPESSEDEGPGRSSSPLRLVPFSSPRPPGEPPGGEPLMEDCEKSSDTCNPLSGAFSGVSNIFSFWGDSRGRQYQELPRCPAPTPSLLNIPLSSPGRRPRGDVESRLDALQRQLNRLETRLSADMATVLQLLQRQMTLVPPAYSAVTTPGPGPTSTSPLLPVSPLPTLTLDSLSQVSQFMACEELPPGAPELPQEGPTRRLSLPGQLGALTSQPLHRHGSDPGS

Canis familiaris = assay: Dose normalized AUC in dog at 1 mg/kg, iv and 2 mg/kg, po; format: ADME, organism-based, Canis lupus familiaris; details: in vivo
Summary of the method: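 Dogs were dosed 1 mg/kg iv and 2 mg/kg po. AUC is reported normalized to dose in µM h/mg/kg.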

Dipeptidyl peptidase 2 = Dipeptidyl peptidase 2 (Homo sapiens, UniProt Q9UHL4); assay: Inhibition of N-terminal FLAG tagged human QPP expressed in Sf9 cells using Nle-Pro-AMC substrate after 30 mins by plate reader analysis
Dipeptidyl peptidase 8 = Dipeptidyl peptidase 8 (Homo sapiens, UniProt Q6V1X1); assay: Inhibition of C-terminal His-tagged DPP8 (unknown origin) expressed in COS7 cells using H-Ala-Pro-pNA substrate preincubated for 15 mins; format: cell-based, COS-7
Sequence of Dipeptidyl peptidase 8 (Q6V1X1 whole entry): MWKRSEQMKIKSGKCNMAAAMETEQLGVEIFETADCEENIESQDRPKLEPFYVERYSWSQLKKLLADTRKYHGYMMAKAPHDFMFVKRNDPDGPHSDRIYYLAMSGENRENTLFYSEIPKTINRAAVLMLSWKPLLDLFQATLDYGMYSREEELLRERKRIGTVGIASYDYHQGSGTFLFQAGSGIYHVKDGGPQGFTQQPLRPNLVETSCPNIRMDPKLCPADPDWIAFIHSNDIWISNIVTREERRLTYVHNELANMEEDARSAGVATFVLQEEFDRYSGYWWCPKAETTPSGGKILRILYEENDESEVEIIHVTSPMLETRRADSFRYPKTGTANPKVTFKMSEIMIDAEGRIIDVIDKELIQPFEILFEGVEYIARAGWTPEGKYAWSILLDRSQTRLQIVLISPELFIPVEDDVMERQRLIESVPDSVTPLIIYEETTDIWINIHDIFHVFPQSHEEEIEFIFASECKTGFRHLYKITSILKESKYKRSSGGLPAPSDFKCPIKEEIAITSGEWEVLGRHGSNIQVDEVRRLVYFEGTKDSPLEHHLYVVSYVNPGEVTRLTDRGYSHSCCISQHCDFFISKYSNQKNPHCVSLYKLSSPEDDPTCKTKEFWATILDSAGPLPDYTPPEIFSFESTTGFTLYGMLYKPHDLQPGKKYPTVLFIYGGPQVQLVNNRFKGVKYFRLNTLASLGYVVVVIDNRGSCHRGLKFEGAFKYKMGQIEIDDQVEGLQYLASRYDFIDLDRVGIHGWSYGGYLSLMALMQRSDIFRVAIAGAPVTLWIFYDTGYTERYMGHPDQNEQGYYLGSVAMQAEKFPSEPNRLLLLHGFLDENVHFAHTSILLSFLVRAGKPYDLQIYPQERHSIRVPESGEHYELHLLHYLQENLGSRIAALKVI

[3] = Half life in rat at 1 mg/kg, iv and 2 mg/kg, po; format: ADME, organism-based; details: in vivo
Summary of the method: (§1)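 Rats received 1 mg/kg iv plus 2 mg/kg po, or 0.4 mg/kg iv alone. Plasma clearance is reported in ml/min/kg, half-life in h, and AUC normalized to dose in µM h/mg/kg.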

[4] = Plasma clearance in rat at 1 mg/kg, iv and 2 mg/kg, po; format: ADME, organism-based; summary of the method: as §1
Rattus norvegicus = assay: Dose normalized AUC in rat at 1 mg/kg, iv and 2 mg/kg, po; format: ADME, organism-based; details: in vivo; summary of the method: as §1
[5] = Oral bioavailability in rat at 2 mg/kg; format: ADME, organism-based; details: in vivo; summary of the method: as §1
[6] = Plasma clearance in dog at 1 mg/kg, iv and 2 mg/kg, po; format: ADME, organism-based, Canis lupus familiaris
[7] = Half life in dog at 1 mg/kg, iv and 2 mg/kg, po; format: ADME, organism-based, Canis lupus familiaris; details: in vivo
[8] = Oral bioavailability in dog at 2 mg/kg; format: ADME, organism-based, Canis lupus familiaris; details: in vivo

| IC50 (Prolyl endopeptidase FAP) [µM] | IC50 (Dipeptidyl peptidase 2) [µM] | IC50 (Dipeptidyl peptidase 8) [µM] | half-life [3] [h] | clearance [4] [mL/min/kg] | AUC/dose (Rattus norvegicus) [µM·h/mg/kg] | Structure (SMILES) | also measured |
| --- | --- | --- | --- | --- | --- | --- | --- |
| > 100 | – | – | – | – | – | N[C@H]1C[C@@H](N2Cc3cn[nH]c3C2)CO[C@@H]1c1cc(F)ccc1F | IC50 [1]: > 30 µM; IC50 [2]: > 30 µM; AUC/dose (Canis familiaris): 16 µM·h/mg/kg |
| 26 | > 100 | > 100 | 0.5 | 96 | 0.4 | N[C@H]1C[C@@H](N2Cc3cnn(S(=O)(=O)C4CCCC4)c3C2)CO[C@@H]1c1cc(F)ccc1F | – |
| 8.8 | > 100 | > 100 | 2 | 16 | 2.5 | CS(=O)(=O)Nc1n[nH]c2c1CN([C@H]1CO[C@H](c3cc(F)ccc3F)[C@@H](N)C1)C2 | – |
| 32 | – | – | 2.1 | 12 | 3.4 | CCS(=O)(=O)Nc1n[nH]c2c1CN([C@H]1CO[C@H](c3cc(F)ccc3F)[C@@H](N)C1)C2 | – |
| > 100 | > 100 | > 100 | – | – | – | CCCS(=O)(=O)n1cc2c(n1)CN([C@H]1CO[C@H](c3cc(F)ccc3F)[C@@H](N)C1)C2 | – |
| 22 | > 100 | > 100 | 5.5 | 64 | 0.6 | N[C@H]1C[C@@H](N2Cc3[nH]nc(NC(=O)C4CC4)c3C2)CO[C@@H]1c1cc(F)ccc1F | – |
| 3.8 | > 100 | – | 1.5 | 24 | 1.6 | N[C@H]1C[C@@H](N2Cc3[nH]nc(NS(=O)(=O)C4CC4)c3C2)CO[C@@H]1c1cc(F)ccc1F | – |
| 40 | – | – | – | – | – | N[C@H]1C[C@@H](N2Cc3[nH]nc(NC(=O)c4nccs4)c3C2)CO[C@@H]1c1cc(F)ccc1F | – |
| 69 | > 100 | > 100 | 5.2 | 1.6 | 22 | CCS(=O)(=O)n1cc2c(n1)CN([C@H]1CO[C@H](c3cc(F)ccc3F)[C@@H](N)C1)C2 | IC50 [1]: > 30 µM; bioavailability [5]: 84%; IC50 [2]: > 60 µM; clearance [6]: 3.3 mL/min/kg; half-life [7]: 13 h; AUC/dose (Canis familiaris): 25 µM·h/mg/kg; bioavailability [8]: 100% |
| > 100 | – | > 100 | 6.2 | 0.9 | 47 | N[C@H]1C[C@@H](N2Cc3cn(S(=O)(=O)C4CC4)nc3C2)CO[C@@H]1c1cc(F)ccc1F | IC50 [1]: > 30 µM; clearance [6]: 1.6 mL/min/kg; half-life [7]: 17 h; AUC/dose (Canis familiaris): 25 µM·h/mg/kg; bioavailability [8]: 90% |
| 60 | – | > 100 | – | – | – | N[C@H]1C[C@@H](N2Cc3[nH]nc(NS(=O)(=O)Cc4ccncc4)c3C2)CO[C@@H]1c1cc(F)ccc1F | – |
| 32 | > 100 | > 100 | – | – | – | N[C@H]1C[C@@H](N2Cc3[nH]nc(NS(=O)(=O)CC(F)(F)F)c3C2)CO[C@@H]1c1cc(F)ccc1F | – |
| 16 | > 100 | > 100 | – | – | – | CC(C)S(=O)(=O)c1n[nH]c2c1CN([C@H]1CO[C@H](c3cc(F)ccc3F)[C@@H](N)C1)C2 | – |
| 14 | – | – | – | – | – | N[C@H]1C[C@@H](N2Cc3[nH]nc(S(=O)(=O)c4ccccc4)c3C2)CO[C@@H]1c1cc(F)ccc1F | – |
| 45 | – | – | – | – | – | Cn1cnc(S(=O)(=O)n2ncc3c2CN([C@H]2CO[C@H](c4cc(F)ccc4F)[C@@H](N)C2)C3)c1 | – |
| > 100 | > 100 | > 100 | 1.3 | 7 | 5.6 | CC(C)S(=O)(=O)n1cc2c(n1)CN([C@H]1CO[C@H](c3cc(F)ccc3F)[C@@H](N)C1)C2 | bioavailability [5]: 93% |
| 20 | > 100 | – | – | – | – | CS(=O)(=O)c1n[nH]c2c1CN([C@H]1CO[C@H](c3cc(F)ccc3F)[C@@H](N)C1)C2 | – |
| 27 | > 100 | – | – | – | – | N[C@H]1C[C@@H](N2Cc3[nH]nc(NC(=O)c4ccncc4)c3C2)CO[C@@H]1c1cc(F)ccc1F | – |
| > 100 | > 100 | – | – | – | – | N[C@H]1C[C@@H](N2Cc3cn(S(=O)(=O)c4cccc(C(F)(F)F)c4)nc3C2)CO[C@@H]1c1cc(F)ccc1F | – |
| 50 | – | – | 1.5 | 41 | 0.9 | N[C@H]1C[C@@H](N2Cc3cn(S(=O)(=O)C4CCCC4)nc3C2)CO[C@@H]1c1cc(F)ccc1F | – |
| 47 | > 100 | > 100 | 2.2 | 60 | 0.7 | CCC(=O)Nc1n[nH]c2c1CN([C@H]1CO[C@H](c3cc(F)ccc3F)[C@@H](N)C1)C2 | – |
| 6.3 | – | – | – | – | – | N[C@H]1C[C@@H](N2Cc3[nH]nc(NS(=O)(=O)c4c[nH]cn4)c3C2)CO[C@@H]1c1cc(F)ccc1F | – |
| > 100 | > 100 | > 100 | – | – | – | N[C@H]1C[C@@H](N2Cc3cn(S(=O)(=O)C(F)(F)F)nc3C2)CO[C@@H]1c1cc(F)ccc1F | – |
| 54 | – | > 100 | 1.6 | 24 | 1.7 | N[C@H]1C[C@@H](N2Cc3cnn(S(=O)(=O)C4CC4)c3C2)CO[C@@H]1c1cc(F)ccc1F | bioavailability [5]: 79% |
| 95 | – | – | – | – | – | Cn1cnc(S(=O)(=O)n2cc3c(n2)CN([C@H]2CO[C@H](c4cc(F)ccc4F)[C@@H](N)C2)C3)c1 | – |
| > 100 | – | – | – | – | – | N[C@H]1C[C@@H](N2Cc3cn(S(=O)(=O)c4ccccc4)nc3C2)CO[C@@H]1c1cc(F)ccc1F | – |

| Structure (SMILES) | IC50 (Prolyl endopeptidase FAP) [µM] | IC50 (Dipeptidyl peptidase 2) [µM] | IC50 (Dipeptidyl peptidase 8) [µM] | half-life [3] [h] | clearance [4] [mL/min/kg] | AUC/dose (Rattus norvegicus) [µM·h/mg/kg] | also measured |
| --- | --- | --- | --- | --- | --- | --- | --- |
| CS(=O)(=O)n1cc2c(n1)CN([C@H]1CO[C@H](c3cc(F)ccc3F)[C@@H](N)C1)C2 [OMARIGLIPTIN] | > 100 | > 100 | > 100 | – | – | 48 | IC50 [1]: > 30 µM; clearance [6]: 0.9 mL/min/kg; half-life [7]: 22 h; AUC/dose (Canis familiaris): 54 µM·h/mg/kg; bioavailability [8]: 100% |
